Results reported in ChEMBL document CHEMBL1156114 (Bioorg Med Chem Lett, 2009).

T1: Thymidine kinase (Varicella-zoster virus, UniProt P0C0E6)
T1 sequence (P0C0E6 whole entry): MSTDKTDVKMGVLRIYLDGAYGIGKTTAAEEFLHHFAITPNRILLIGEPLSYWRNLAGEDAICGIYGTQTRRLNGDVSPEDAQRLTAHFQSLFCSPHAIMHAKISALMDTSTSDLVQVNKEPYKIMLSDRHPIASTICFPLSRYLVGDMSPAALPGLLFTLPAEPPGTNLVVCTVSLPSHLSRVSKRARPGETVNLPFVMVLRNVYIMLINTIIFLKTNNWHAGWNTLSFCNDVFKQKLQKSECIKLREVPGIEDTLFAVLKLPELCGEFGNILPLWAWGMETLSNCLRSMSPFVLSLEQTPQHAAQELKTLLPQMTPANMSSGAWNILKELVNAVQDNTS

T2: Thymidine kinase (Varicella-zoster virus) (UniProt P0C0E6)
T2 sequence (whole entry): T1 sequence (P0C0E6 whole entry)

B1: Thymidine kinase (Varicella-zoster virus), P0C0E6 (protein)
chain: T1 sequence (P0C0E6 whole entry)

How the values were obtained:
[1] = target: T1, Thymidine kinase; test: Displacement of [CH3-3H]deoxythymidine from Varicella zoster virus recombinant thymidine kinase after 30 mins; set-up: species or system Human alphaherpesvirus 3
How it was run: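 Inhibition of VZV TK phosphorylation of 1 µM [CH3-3H]dThd (0.1 µCi) in 50 mM Tris-HCl pH 8.0, 2.5 mM MgCl2, 10 mM DTT, 2.5 mM ATP, 10 mM NaF, 1 mg/mL BSA. Reaction started with enzyme, 37 °C for 30 min. Product captured on DE-81 discs, washed in ammonium formate then ethanol, and counted by scintillation. IC50 is the concentration inhibiting phosphorylation by 50%.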

[2] = target: T2, Thymidine kinase (Varicella-zoster virus); test: Ratio of Vmax to Km for Varicella zoster virus recombinant thymidine kinase; settings: Human alphaherpesvirus 3
How it was run: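 Km and Vmax for each compound as VZV TK substrate, from monophosphate formation at 0.5, 2, 5 and 12.5 µM compound. Enzyme in Tris-HCl pH 8 with 2.5 mM ATP and MgCl2, 37 °C, 60 min. Product quantified by reversed-phase HPLC with fluorescence detection (ex 340/em 415 nm).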

[3] = tested on: Human alphaherpesvirus 3; test: Antiviral activity against Varicella zoster virus OKA infected human HEL cells assessed as reduction in viral plaque formation after 5 days; type: functional, cell-based; settings: Human alphaherpesvirus 3, strain Oka vaccine, 120 h
How it was run: (§1)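 Confluent HEL cells infected with VZV at 20 PFU/well for 2 h. Residual virus removed, then compound added at varying concentrations in duplicate. Plaques counted after 5 days.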

[4] = tested on: Human alphaherpesvirus 3; test: Antiviral activity against Varicella zoster virus YS infected human HEL cells assessed as reduction in viral plaque formation after 5 days; type: functional, organism-based; settings: Human alphaherpesvirus 3, YS, 120 h
How it was run: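 Confluent HEL cells infected with VZV at 20 PFU/well for 2 h. Residual virus removed, then compound added at varying concentrations in duplicate. Plaques counted after 5 days. EC50 is the concentration reducing plaque formation by 50% versus untreated controls.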

[5] = tested on: Human alphaherpesvirus 3; test: Antiviral activity against thymidine kinase deficient Varicella zoster virus 07/1 infected human HEL cells assessed as reduction in viral plaque formation after 5 days; type: functional, organism-based; settings: Human alphaherpesvirus 3, 07/1, HEL, 120 h; how it was run: as §1
[6] = Cytotoxicity against human HEL cells assessed as alteration of cell morphology by microscopy; type: cell-based
How it was run: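 Confluent human embryonic lung (HEL) cell cultures, run in parallel with a VZV plaque-reduction assay. Compound added at varying concentrations in duplicate. Cells were examined by microscope for altered morphology. MCC is the lowest compound concentration that gives a microscopically detectable change in cell morphology.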

[7] = substrate: CCCCCc1ccc(-c2cc3cn([C@@H]4O[C@H](CO)[C@@H](O)C4(F)F)c(=O)nc3o2)cc1; test: (§2) Activity at Varicella zoster virus recombinant thymidine kinase assessed as 5-monophosphate BCNA formation after 60 mins by HPLC; settings: Human alphaherpesvirus 3
How it was run: (§3)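 VZV TK (1.5 pg) in 50 mM Tris-HCl pH 8, 2.5 mM MgCl2, 10 mM DTT, 2.5 mM ATP, 10 mM NaF; compound at 0.5, 2, 5 and 12.5 µM in DMSO; 37 °C for 60 min. Stopped in ice-cold methanol and centrifuged. Reversed-phase HPLC with ion-pairing phosphate buffer/acetonitrile gradient; nucleoside and 5'-monophosphate quantified by fluorescence (ex 340, em 415 nm).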

[8] = substrate: CCCCCc1ccc(-c2cc3cn([C@@H]4O[C@H](CO)[C@@H](O)[C@@H]4F)c(=O)nc3o2)cc1; test: as §2; settings: Human alphaherpesvirus 3; how it was run: as §3
[9] = substrate: CCCCCc1ccc(-c2cc3cn([C@@H]4O[C@H](CO)[C@@H](O)[C@H]4F)c(=O)nc3o2)cc1; test: as §2; settings: Human alphaherpesvirus 3; how it was run: as §3
[10] = substrate: CCCCCc1ccc(-c2cc3cn([C@H]4C[C@H](O)[C@@H](CO)O4)c(=O)nc3o2)cc1; test: as §2; settings: Human alphaherpesvirus 3; how it was run: as §3

Row | Molecule | IC50 [1] | Ratio [2] | EC50 [3] | EC50 [4] | EC50 [5] | MCC [6] | Km [7] | Vmax [7] | Km [8] | Vmax [8] | Km [9] | Vmax [9] | Km [10] | Vmax [10]
1 | CCCCCc1ccc(-c2cc3cn([C@@H]4O[C@H](CO)[C@@H](O)[C@@H]4F)c(=O)nc3o2)cc1 | 38 µM | 45 | 0.007 µM | 0.011 µM | > 50 µM | > 50 µM |  |  |  |  |  |  |  | 
2 | CCCCCc1ccc(-c2cc3cn([C@H]4C[C@H](O)[C@@H](CO)O4)c(=O)nc3o2)cc1 [CF1743] | 3.3 µM |  |  |  |  | ≥ 50 µM |  |  |  |  |  |  |  | 
3 | CCCCCc1ccc(-c2cc3cn([C@@H]4O[C@H](CO)[C@@H](O)C4(F)F)c(=O)nc3o2)cc1 | 13 µM | 14 | 1.5 µM | 6.7 µM | > 50 µM | ≥ 50 µM |  |  |  |  |  |  |  | 
4 | CCCCCc1ccc(-c2cc3cn([C@@H]4O[C@H](CO)[C@@H](O)[C@H]4F)c(=O)nc3o2)cc1 | 2.7 µM | 7.2 | 0.75 µM |  | > 20 µM | > 50 µM |  |  |  |  |  |  |  | 
5 | B1 |  |  |  |  |  |  | 0.95 µM | 14 µM/h | 1.11 µM | 50 µM/h | 0.47 µM | 3.4 µM/h | 1.58 µM | 22 µM/h
